Key:
[1] = Permeability of the compound from basolateral to apical side in human Caco2 cells at 10 uM; format: ADME, cell-based, Caco-2; settings: caco-2, 10 µM, 10 µM
Method in brief: (§1)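 Caco-2 permeability at 10 μM compound, measured in apical-to-basolateral and basolateral-to-apical directions.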

[2] = Half life in hamster plasma at 2 uM by LC-MS/MS analysis; format: ADME, cell-free; settings: cricetinae, 2 µM
Method in brief: (§2)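 Compound at 2 μM incubated in plasma at 37 °C for up to 4 h. Aliquots quenched with 9 volumes of acetonitrile containing internal standard, then centrifuged. Supernatant analysed by LC-MS/MS.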

Rattus norvegicus [3] = assay: Toxicity in rat at 1000 mg/kg/day for 28 days; format: organism-based; settings: in vivo, 672 h
Hepatitis C virus [4] = assay: Antiviral activity against HCV genotype 1b infected in human HuH7 cells by luciferase reporter gene assay; format: functional, cell-based, Hepacivirus hominis
Method in brief: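 Luciferase-reporter genotype 1b subgenomic replicon in Huh-7 cells; EC50 is concentration giving 50% inhibition. Values are averages of at least three repeats.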

Liver = assay: Hepatic extraction in human liver S9 fractions at 2 uM by LC-MS/MS analysis; format: ADME; settings: s9, 2 µM, 2 µM
Method in brief: (§3)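 Compound at 2 μM incubated with S9 fractions at 37 °C for 90 min with NADPH and UDPGA. Quenched with aqueous acetonitrile/methanol containing internal standard and analysed by LC-MS/MS. Half-life from an exponential fit assuming first-order kinetics. Hepatic extraction predicted from half-life using the well-stirred model.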

Rattus norvegicus [5] = organism: Rattus norvegicus; assay: Toxicity in rat assessed as vacuolization in brain treated for 28 days by histopathology; settings: in vivo, 672 h
Hepatitis C virus [6] = assay: Antiviral activity against HCV genotype 4a infected in human HuH7 cells by luciferase reporter gene assay; format: functional, cell-based, Hepacivirus hominis
Rhesus monkey = assay: Toxicity in monkey at 30 mg/kg/day for 28 days; format: organism-based, Macaca mulatta; settings: in vivo, 672 h
[7] = Hepatic extraction in hamster liver S9 fractions at 2 uM by LC-MS/MS analysis; format: ADME; settings: cricetinae, s9, 2 µM; 2 µM; method in brief: as §3
[8] = Permeability of the compound from apical to basolateral side in human Caco2 cells at 10 uM; format: ADME, cell-based, Caco-2; settings: caco-2, 10 µM, 10 µM; method in brief: as §1
[9] = Half life in hamster intestinal S9 fractions at 2 uM by LC-MS/MS analysis; format: ADME, Intestine; settings: cricetinae, s9, 2 µM; 2 µM
Plasma = assay: Half life in human plasma at 2 uM by LC-MS/MS analysis; format: ADME, cell-free; settings: 2 µM; method in brief: as §2
Hepatitis C virus [10] = assay: Antiviral activity against HCV genotype 1a infected in human HuH7 cells by luciferase reporter gene assay; format: functional, cell-based, Hepacivirus hominis, subtype 1a

permeability [1]: 9.3 ×10⁻⁶ cm/s | t1/2 [2]: 3.63 h | EC50 (Hepatitis C virus [4]): 3000 nM | ERH (Liver): 76% | EC50 (Hepatitis C virus [6]): 440 nM | ERH [7]: 90% | permeability [8]: 1.7 ×10⁻⁶ cm/s | t1/2 [9]: 1.65 h | t1/2 (Plasma): 9.1 h | EC50 (Hepatitis C virus [10]): 800 nM
Structure (SMILES): CC(C)OC(=O)C1(NP(=O)(OC[C@H]2O[C@@H](c3cnc4c(N)ncnn34)[C@](C)(F)[C@@H]2O)Oc2ccccc2)CCC1 (stereo in doubt; 53)
Activity (Rattus norvegicus [3]): Non-Toxic | Activity (Rattus norvegicus [5]): Dose-dependent effect | Activity (Rhesus monkey): Non-Toxic
